Test results as given in ChEMBL document CHEMBL4371006, “Discovery of N-[4-(Quinolin-4-yloxy)phenyl]benzenesulfonamides as Novel AXL Kinase Inhibitors” (J Med Chem, 2018).
Active and inactive are the calls of the source. No cut-off for these calls is given here.

Tests used:
[1] = target: T1, Tyrosine-protein kinase receptor UFO (Homo sapiens, UniProt P30530); assay: Inhibition of AXL (unknown origin) phosphorylation after 1 hr by ELISA
T1 sequence (P30530 whole entry): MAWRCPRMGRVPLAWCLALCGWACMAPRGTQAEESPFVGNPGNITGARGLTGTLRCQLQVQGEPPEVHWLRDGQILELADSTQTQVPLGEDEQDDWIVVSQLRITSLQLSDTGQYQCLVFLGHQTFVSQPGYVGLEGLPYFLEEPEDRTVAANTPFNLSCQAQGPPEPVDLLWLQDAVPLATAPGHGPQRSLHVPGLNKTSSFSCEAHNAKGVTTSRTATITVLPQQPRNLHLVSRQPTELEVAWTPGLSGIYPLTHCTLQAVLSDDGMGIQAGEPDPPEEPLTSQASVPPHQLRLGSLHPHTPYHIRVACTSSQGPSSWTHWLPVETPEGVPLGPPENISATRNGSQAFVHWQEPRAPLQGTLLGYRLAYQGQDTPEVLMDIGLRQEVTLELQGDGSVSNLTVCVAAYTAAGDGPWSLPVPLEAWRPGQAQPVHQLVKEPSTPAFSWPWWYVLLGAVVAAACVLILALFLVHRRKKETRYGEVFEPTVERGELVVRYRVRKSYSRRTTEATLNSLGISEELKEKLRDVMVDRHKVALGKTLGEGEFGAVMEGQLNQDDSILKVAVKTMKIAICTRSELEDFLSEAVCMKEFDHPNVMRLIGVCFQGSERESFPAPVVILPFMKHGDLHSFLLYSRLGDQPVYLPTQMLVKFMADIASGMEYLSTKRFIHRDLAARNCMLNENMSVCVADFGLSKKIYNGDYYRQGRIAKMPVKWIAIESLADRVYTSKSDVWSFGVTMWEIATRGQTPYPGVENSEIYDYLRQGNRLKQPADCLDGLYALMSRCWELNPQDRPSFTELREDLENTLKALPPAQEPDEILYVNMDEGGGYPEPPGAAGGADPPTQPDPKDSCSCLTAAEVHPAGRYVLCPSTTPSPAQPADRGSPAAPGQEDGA

[2] = target: Tyrosine-protein kinase receptor UFO (Homo sapiens) (UniProt P30530); assay: Inhibition of AXL (unknown origin) using fluorescence labeled peptide as substrate at 10 uM by IMAP assay relative to control
Procedure, shortened: (§1)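 IMAP fluorescence-polarization kinase assay at 10 µmol/L compound, run in triplicate by a contract lab. A fluorescently labeled substrate peptide is phosphorylated, then nanoparticles carrying trivalent metal bind the phosphopeptide and slow its rotation. Read-out is fluorescence polarization, expressed as percent inhibition.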

[3] = target: Tyrosine-protein kinase receptor UFO (Homo sapiens) (UniProt P30530); assay: Inhibition of AXL (unknown origin) using biotinylated peptide as substrate at 10 uM by TR-FRET assay relative to control
[4] = target: T2, Hepatocyte growth factor receptor (Homo sapiens, UniProt P08581); assay: Inhibition of c-MET (unknown origin) using fluorescence labeled peptide as substrate at 10 uM by IMAP assay relative to control; procedure, shortened: as §1
T2 sequence (P08581 whole entry): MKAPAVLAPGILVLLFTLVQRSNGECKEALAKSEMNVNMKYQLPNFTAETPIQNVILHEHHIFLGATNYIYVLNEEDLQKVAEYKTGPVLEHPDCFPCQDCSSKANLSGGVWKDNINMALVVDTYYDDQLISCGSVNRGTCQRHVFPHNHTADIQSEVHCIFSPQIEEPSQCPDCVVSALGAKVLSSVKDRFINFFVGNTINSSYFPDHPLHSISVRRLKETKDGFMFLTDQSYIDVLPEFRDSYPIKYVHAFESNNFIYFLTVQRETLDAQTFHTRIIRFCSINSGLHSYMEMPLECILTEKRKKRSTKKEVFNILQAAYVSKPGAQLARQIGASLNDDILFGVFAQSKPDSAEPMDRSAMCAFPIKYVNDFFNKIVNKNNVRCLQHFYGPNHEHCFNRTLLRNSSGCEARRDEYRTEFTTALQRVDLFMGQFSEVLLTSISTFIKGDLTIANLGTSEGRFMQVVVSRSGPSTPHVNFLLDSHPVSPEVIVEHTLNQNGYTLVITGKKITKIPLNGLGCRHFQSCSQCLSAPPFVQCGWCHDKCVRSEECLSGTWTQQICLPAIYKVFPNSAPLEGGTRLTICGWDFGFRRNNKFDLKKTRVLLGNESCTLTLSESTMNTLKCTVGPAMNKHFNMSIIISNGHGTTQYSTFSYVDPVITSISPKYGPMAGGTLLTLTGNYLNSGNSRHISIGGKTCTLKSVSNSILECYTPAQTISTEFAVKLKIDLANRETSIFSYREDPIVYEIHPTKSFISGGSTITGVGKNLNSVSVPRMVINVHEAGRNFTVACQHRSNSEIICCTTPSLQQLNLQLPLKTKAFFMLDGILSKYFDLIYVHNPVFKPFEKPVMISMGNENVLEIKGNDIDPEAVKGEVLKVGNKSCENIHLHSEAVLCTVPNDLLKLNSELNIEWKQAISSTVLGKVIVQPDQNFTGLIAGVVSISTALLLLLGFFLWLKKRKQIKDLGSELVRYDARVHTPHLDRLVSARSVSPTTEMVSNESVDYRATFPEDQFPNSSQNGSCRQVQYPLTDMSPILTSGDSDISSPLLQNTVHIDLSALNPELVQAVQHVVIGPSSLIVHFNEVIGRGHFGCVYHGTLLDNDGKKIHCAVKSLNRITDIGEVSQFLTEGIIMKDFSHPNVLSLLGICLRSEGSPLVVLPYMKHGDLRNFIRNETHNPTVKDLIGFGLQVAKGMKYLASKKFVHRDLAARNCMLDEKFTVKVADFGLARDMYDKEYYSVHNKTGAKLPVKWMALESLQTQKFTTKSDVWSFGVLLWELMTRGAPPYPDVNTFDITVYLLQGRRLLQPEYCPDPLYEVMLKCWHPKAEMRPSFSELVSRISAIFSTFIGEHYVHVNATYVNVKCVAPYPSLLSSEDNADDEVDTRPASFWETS

[5] = target: T2, Hepatocyte growth factor receptor; assay: Inhibition of c-MET (unknown origin) using biotinylated peptide as substrate at 10 uM by TR-FRET assay relative to control
[6] = target: Tyrosine-protein kinase ABL1 (Homo sapiens) (UniProt P00519); assay: Inhibition of ABL (unknown origin) using fluorescence labeled peptide as substrate at 10 uM by IMAP assay relative to control
Procedure, shortened: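 IMAP fluorescence-polarization kinase assay: fluorescently labelled substrate peptide phosphorylated, then captured by trivalent-metal nanoparticles, slowing rotation. Compound at 10 µM, triplicates, percent inhibition reported.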

[7] = target: Tyrosine-protein kinase ABL1 (Homo sapiens) (UniProt P00519); assay: Inhibition of ABL (unknown origin) using biotinylated peptide as substrate at 10 uM by TR-FRET assay relative to control
[8] = target: Mast/stem cell growth factor receptor Kit (Homo sapiens) (UniProt P10721); assay: Inhibition of cKIT (unknown origin) using biotinylated peptide as substrate at 10 uM by TR-FRET assay relative to control
Sequence of Mast/stem cell growth factor receptor Kit (Homo sapiens) (P10721 whole entry): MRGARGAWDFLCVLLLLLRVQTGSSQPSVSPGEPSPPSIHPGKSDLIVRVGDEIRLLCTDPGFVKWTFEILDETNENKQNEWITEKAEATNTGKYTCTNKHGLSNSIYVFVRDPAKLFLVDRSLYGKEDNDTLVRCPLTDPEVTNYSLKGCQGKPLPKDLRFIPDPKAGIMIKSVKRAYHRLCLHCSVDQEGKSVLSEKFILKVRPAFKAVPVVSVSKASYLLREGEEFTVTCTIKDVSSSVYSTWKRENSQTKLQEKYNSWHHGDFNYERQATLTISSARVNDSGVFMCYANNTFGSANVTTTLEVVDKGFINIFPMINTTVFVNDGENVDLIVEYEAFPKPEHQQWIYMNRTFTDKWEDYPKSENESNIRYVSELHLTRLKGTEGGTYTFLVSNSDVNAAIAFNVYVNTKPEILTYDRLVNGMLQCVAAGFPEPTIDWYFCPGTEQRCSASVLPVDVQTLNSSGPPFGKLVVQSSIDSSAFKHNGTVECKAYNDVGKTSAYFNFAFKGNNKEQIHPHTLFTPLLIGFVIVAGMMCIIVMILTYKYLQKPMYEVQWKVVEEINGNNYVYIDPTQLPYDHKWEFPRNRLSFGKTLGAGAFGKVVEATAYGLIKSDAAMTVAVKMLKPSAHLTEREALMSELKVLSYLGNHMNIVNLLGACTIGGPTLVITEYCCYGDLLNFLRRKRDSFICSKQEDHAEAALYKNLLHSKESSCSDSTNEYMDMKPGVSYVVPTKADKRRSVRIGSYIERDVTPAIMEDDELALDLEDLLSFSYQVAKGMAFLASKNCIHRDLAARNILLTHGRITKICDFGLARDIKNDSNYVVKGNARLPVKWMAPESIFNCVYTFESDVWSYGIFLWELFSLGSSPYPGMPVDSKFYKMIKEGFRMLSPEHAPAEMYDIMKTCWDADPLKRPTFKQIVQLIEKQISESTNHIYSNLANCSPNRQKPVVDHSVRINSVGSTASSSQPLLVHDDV

[9] = target: Angiopoietin-1 receptor (Homo sapiens) (UniProt Q02763); assay: Inhibition of TIE2 (unknown origin) using fluorescence labeled peptide as substrate at 10 uM by IMAP assay relative to control; procedure, shortened: as §1
[10] = target: Platelet-derived growth factor receptor beta (Homo sapiens) (UniProt P09619); assay: Inhibition of PDGFRbeta (unknown origin) using fluorescence labeled peptide as substrate at 10 uM by IMAP assay relative to control; procedure, shortened: as §1
Sequence of Platelet-derived growth factor receptor beta (Homo sapiens) (P09619 whole entry): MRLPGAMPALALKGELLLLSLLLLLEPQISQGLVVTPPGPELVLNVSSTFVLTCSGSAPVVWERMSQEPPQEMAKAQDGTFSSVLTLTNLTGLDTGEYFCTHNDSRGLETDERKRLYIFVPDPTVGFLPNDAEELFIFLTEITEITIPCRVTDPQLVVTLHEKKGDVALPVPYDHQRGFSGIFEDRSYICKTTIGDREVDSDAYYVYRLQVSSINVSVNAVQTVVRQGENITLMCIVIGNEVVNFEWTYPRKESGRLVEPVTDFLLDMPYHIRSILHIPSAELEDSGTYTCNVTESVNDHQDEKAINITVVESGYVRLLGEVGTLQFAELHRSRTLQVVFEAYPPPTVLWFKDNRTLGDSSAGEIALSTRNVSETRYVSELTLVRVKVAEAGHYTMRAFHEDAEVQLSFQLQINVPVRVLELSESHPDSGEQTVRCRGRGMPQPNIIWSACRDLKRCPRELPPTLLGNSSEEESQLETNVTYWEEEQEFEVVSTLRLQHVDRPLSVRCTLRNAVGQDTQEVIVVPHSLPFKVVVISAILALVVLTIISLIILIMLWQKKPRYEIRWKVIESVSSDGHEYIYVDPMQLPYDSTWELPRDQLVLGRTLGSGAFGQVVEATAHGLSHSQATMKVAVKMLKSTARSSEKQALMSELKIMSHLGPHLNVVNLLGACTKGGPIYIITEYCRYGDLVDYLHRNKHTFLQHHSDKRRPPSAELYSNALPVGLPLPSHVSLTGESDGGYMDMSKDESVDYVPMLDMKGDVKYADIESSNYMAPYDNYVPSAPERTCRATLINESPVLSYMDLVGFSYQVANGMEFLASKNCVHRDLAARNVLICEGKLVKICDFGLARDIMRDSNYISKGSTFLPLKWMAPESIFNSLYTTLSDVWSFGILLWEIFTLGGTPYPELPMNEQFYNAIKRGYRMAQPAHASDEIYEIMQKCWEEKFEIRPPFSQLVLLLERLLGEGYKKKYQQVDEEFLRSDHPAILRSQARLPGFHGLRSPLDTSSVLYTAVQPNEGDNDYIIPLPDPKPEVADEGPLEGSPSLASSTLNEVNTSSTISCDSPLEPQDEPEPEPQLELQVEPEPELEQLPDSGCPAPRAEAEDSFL

[11] = target: Platelet-derived growth factor receptor beta (Homo sapiens) (UniProt P09619); assay: Inhibition of PDGFRbeta (unknown origin) using biotinylated peptide as substrate at 10 uM by TR-FRET assay relative to control
[12] = target: T3, Aurora kinase A (Homo sapiens) (UniProt O14965); assay: Inhibition of AurA (unknown origin) using fluorescence labeled peptide as substrate at 10 uM by IMAP assay relative to control; procedure, shortened: as §1
T3 sequence (whole entry): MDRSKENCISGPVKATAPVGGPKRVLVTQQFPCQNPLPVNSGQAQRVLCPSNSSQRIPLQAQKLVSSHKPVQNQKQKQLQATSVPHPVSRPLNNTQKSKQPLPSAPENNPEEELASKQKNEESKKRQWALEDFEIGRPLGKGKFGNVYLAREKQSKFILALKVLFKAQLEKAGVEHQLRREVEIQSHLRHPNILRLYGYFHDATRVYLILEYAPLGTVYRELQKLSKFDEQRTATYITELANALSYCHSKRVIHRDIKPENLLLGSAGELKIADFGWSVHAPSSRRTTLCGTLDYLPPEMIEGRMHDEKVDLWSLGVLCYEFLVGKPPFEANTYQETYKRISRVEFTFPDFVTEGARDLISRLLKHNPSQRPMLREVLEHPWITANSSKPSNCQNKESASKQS

[13] = target: T3, Aurora kinase A (Homo sapiens); assay: Inhibition of AurA (unknown origin) using biotinylated peptide as substrate at 10 uM by TR-FRET assay relative to control
[14] = target: Vascular endothelial growth factor receptor 2 (Homo sapiens) (UniProt P35968); assay: Inhibition of VEGFR2 (unknown origin) using fluorescence labeled peptide as substrate at 10 uM by IMAP assay relative to control; procedure, shortened: as §1
Sequence of Vascular endothelial growth factor receptor 2 (Homo sapiens) (P35968 whole entry): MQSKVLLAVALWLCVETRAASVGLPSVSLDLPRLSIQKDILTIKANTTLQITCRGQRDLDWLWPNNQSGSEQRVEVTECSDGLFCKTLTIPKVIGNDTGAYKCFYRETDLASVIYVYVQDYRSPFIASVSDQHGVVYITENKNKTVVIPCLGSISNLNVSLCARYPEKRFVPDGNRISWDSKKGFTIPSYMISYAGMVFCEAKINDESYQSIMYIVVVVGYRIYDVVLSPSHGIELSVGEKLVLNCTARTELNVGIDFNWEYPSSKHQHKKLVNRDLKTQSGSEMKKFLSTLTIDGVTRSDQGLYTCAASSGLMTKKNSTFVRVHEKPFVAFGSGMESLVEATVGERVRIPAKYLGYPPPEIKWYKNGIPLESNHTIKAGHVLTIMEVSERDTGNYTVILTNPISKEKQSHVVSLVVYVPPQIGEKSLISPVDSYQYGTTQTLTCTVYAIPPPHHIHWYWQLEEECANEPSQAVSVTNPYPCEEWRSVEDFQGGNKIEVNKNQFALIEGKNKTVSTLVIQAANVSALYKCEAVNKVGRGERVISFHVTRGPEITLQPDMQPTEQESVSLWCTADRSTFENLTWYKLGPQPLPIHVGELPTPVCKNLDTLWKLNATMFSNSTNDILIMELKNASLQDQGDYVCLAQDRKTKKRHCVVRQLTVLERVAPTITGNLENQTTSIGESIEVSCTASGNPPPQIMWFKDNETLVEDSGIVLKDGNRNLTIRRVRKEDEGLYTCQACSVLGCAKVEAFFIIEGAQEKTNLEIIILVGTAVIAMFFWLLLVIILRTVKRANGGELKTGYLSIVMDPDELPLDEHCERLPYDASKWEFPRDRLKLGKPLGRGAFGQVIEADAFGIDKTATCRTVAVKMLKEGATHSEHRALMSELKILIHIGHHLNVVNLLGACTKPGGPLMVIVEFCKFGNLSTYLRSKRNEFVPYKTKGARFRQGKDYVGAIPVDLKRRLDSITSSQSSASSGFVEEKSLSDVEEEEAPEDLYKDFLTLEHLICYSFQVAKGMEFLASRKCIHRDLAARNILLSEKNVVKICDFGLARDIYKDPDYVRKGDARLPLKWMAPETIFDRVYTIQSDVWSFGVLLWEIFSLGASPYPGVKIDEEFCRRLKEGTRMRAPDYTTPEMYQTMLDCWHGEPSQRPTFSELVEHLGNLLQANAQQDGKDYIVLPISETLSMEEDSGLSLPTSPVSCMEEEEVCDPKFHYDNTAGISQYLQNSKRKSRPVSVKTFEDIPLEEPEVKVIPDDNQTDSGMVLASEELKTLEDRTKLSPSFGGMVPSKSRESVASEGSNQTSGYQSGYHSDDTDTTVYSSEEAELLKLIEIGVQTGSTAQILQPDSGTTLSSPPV

[15] = target: Vascular endothelial growth factor receptor 2 (Homo sapiens) (UniProt P35968); assay: Inhibition of VEGFR2 (unknown origin) using biotinylated peptide as substrate at 10 uM by TR-FRET assay relative to control
[16] = target: Proto-oncogene tyrosine-protein kinase Src (Homo sapiens, UniProt P12931); assay: Inhibition of SRC (unknown origin)
[17] = target: T2, Hepatocyte growth factor receptor; assay: Inhibition of c-MET (unknown origin)
MDA-MB-231 [18] = assay: Anti-invasive activity against human MDA-MB-231 cells up to 3 uM after 5 hrs by matrigel assay; format: functional, cell-based
Procedure, shortened: (§2)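 MDA-MB-231 cells (7000/well) seeded on polymerized 3 mg/mL Matrigel (set ≥16 h at 37°C) in serum-free medium; inhibitor added at seeding, aggregates forming over 5 h.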

MDA-MB-231 [19] = assay: Antimigratory activity against human MDA-MB-231 cells assessed as inhibition of large cell aggregate formation after 5 hrs by matrigel assay; format: functional, cell-based; settings: MDA-MB-231, 5 h; procedure, shortened: as §2
[20] = Ratio of IC50 for antimigratory activity against human MDA-MB-231 cells after 3.5 hrs by microscopy based Boyden chamber assay to IC50 for inhibition of AXL (unknown origin)
[21] = Selectivity ratio of compound effect for anti-invasive activity against human MDA-MB-231 cells to IC50 for AXL (unknown origin) phosphorylation

Structure (SMILES)	IC50 [1] [nM]	Efficacy [2] [%]	Efficacy [3] [%]	Efficacy [4] [%]	Efficacy [5] [%]	Efficacy [6] [%]	Efficacy [7] [%]	Efficacy [8] [%]	Efficacy [9] [%]	Efficacy [10] [%]	Efficacy [11] [%]	Efficacy [12] [%]	Efficacy [13] [%]	Efficacy [14] [%]	Efficacy [15] [%]	IC50 [16] [nM]	IC50 [17] [nM]	inhibition (MDA-MB-231 [18])	IC50 (MDA-MB-231 [19]) [nM]	Ratio IC50 [20]	also measured
COc1cc2c(Oc3ccc(NS(=O)(=O)c4cc(F)ccc4F)cc3F)ccnc2cc1OCCCN1CCN(C)CC1	27	83 to 100	83 to 100	83 to 100	83 to 100	83 to 100	83 to 100	83 to 100	83 to 100	83 to 100	83 to 100	83 to 100	83 to 100	83 to 100	83 to 100	88	358	Active	158	>50	Selectivity ratio [21]: 2 - 6
COc1cc2c(Oc3ccc(NS(=O)(=O)c4ccccc4C(F)(F)F)cc3F)ccnc2cc1OCCCN1CCN(C)CC1	21	83 to 100	83 to 100	83 to 100	83 to 100	83 to 100	83 to 100	83 to 100	83 to 100	83 to 100	83 to 100	83 to 100	83 to 100	83 to 100	83 to 100	544	488	Active	158	>50	Selectivity ratio [21]: 2 - 6
COc1cc2c(Oc3ccc(NS(=O)(=O)c4c(F)cccc4F)cc3F)ccnc2cc1OCCCN1CCN(C)CC1	35	83 to 100	83 to 100	83 to 100	83 to 100	83 to 100	83 to 100	83 to 100	83 to 100	83 to 100	83 to 100	83 to 100	83 to 100	83 to 100	83 to 100	44	127	Active	156	>50	Selectivity ratio [21]: 2 - 6
COc1cc2c(Oc3ccc(NS(=O)(=O)c4cc(F)ccc4F)cc3F)ccnc2cc1OCCCN1CCCC(C)C1 (centres undefined)	28	83 to 100	83 to 100	83 to 100	83 to 100	83 to 100	83 to 100	83 to 100	83 to 100	83 to 100	83 to 100	83 to 100	83 to 100	83 to 100	83 to 100	113	1310	Active	185	>50	Selectivity ratio [21]: 2 - 6
